ChEMBL document CHEMBL4725236, “Synthesis and pharmacological evaluation of bivalent tethered ligands to target the mGlu heterodimeric receptor results in a compound with mGlu homodimer selectivity” (Bioorg Med Chem Lett, 2020)

Tests used:
Type in all cases: cell-based
[1] = target: Metabotropic glutamate receptor 4 (Rattus norvegicus) (UniProt P31423); assay: Positive allosteric modulation of rat mGlu4 receptor expressed in HEK293 cells coexpressing GIRK assessed as thallium influx by CODA-RET assay relative to glutamate; details: filed as positive allosteric modulator
In short: (§1)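 HEK293/GIRK thallium flux assay in cells expressing only mGlu2 or only mGlu4. Concentration-response measured against a fixed EC20 glutamate level. Potency (EC50), Hill slope and efficacy (% of the response to saturating glutamate) come from a single experiment run in triplicate.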

HEK293 = assay: Positive allosteric modulation of rat mGlu2/mGlu4 receptor expressed in HEK293 cells coexpressing GIRK assessed as thallium influx by CODA-RET assay relative to glutamate; details: filed as positive allosteric modulator
In short: (§2)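 HEK293 cells co-expressing mGlu2, mGlu4 and GIRK channels; thallium flux read-out. Test compound concentration-response in the presence of a fixed EC20 glutamate concentration. Gives EC50, Hill slope and maximal response as % of a saturating glutamate concentration. N=3 experiments, each in triplicate.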

[2] = target: Metabotropic glutamate receptor 2 (Rattus norvegicus) (UniProt P31421); assay: Positive allosteric modulation of rat mGlu2 receptor expressed in HEK293 cells coexpressing GIRK assessed as thallium influx by CODA-RET assay relative to glutamate; details: filed as positive allosteric modulator; in short: as §1
[3] = Positive allosteric modulation of rat mGlu2/mGlu4 receptor expressed in HEK293 cells coexpressing GIRK assessed as thallium influx in presence of EC20 glutamate by CODA-RET assay; in short: as §2
[4] = target: Metabotropic glutamate receptor 4 (Rattus norvegicus, UniProt P31423); assay: Positive allosteric modulation of rat mGlu4 receptor expressed in HEK293 cells coexpressing GIRK assessed as thallium influx in presence of EC20 glutamate by CODA-RET assay; in short: as §1
[5] = target: Metabotropic glutamate receptor 2 (Rattus norvegicus, UniProt P31421); assay: Positive allosteric modulation of rat mGlu2 receptor expressed in HEK293 cells coexpressing GIRK assessed as thallium influx in presence of EC20 glutamate by CODA-RET assay; in short: as §1
Metabotropic glutamate receptor 2, sequence (P31421 whole entry): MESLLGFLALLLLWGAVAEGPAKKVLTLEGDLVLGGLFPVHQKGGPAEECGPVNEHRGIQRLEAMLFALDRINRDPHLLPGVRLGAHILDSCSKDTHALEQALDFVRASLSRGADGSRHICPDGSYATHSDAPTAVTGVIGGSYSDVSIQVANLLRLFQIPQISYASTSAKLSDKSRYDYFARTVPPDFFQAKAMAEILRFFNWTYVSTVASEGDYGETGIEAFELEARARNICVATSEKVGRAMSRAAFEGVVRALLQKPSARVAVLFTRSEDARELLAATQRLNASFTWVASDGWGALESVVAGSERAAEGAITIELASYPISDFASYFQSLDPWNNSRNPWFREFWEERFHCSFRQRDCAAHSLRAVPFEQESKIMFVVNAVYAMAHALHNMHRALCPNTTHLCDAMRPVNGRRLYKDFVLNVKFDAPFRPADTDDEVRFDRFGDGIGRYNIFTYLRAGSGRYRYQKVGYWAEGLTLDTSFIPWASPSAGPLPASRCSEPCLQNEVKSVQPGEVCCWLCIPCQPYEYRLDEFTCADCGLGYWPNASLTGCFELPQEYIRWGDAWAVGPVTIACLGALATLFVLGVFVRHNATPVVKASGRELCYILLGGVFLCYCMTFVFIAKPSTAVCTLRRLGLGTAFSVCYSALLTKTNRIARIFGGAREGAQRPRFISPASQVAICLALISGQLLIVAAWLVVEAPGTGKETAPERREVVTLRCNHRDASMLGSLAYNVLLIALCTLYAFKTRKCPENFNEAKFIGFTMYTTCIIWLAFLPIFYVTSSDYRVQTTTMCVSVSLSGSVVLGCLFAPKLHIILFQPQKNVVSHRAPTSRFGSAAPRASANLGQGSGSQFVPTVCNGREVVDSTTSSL

Metabotropic glutamate receptor 4 (Rattus norvegicus), sequence (P31423 whole entry): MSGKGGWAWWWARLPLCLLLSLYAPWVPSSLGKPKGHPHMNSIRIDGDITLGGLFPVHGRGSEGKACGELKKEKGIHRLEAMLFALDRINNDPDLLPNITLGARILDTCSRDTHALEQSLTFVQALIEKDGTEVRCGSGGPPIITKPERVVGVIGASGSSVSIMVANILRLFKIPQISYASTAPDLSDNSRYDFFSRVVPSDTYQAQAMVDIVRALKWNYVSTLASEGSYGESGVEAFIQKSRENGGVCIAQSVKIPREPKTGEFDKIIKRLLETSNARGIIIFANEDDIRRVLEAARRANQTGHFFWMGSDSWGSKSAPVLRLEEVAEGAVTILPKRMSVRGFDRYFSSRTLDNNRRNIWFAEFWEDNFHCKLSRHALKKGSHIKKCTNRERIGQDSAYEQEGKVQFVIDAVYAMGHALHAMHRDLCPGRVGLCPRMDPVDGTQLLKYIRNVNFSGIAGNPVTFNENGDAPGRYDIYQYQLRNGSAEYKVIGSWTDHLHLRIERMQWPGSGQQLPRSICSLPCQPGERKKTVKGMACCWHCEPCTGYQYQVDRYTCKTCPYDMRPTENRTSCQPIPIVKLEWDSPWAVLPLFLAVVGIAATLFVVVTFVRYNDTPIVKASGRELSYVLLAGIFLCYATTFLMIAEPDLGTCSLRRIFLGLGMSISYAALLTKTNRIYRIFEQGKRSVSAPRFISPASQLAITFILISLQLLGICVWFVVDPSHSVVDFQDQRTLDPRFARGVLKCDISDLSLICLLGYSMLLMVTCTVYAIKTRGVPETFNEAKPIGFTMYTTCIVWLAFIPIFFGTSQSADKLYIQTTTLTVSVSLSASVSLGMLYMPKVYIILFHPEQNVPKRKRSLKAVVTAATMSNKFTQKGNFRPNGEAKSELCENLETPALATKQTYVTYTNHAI
Metabotropic glutamate receptor 4, sequence (P31423 whole entry): as above
Metabotropic glutamate receptor 2 (Rattus norvegicus), sequence (P31421 19-872 limits assumed): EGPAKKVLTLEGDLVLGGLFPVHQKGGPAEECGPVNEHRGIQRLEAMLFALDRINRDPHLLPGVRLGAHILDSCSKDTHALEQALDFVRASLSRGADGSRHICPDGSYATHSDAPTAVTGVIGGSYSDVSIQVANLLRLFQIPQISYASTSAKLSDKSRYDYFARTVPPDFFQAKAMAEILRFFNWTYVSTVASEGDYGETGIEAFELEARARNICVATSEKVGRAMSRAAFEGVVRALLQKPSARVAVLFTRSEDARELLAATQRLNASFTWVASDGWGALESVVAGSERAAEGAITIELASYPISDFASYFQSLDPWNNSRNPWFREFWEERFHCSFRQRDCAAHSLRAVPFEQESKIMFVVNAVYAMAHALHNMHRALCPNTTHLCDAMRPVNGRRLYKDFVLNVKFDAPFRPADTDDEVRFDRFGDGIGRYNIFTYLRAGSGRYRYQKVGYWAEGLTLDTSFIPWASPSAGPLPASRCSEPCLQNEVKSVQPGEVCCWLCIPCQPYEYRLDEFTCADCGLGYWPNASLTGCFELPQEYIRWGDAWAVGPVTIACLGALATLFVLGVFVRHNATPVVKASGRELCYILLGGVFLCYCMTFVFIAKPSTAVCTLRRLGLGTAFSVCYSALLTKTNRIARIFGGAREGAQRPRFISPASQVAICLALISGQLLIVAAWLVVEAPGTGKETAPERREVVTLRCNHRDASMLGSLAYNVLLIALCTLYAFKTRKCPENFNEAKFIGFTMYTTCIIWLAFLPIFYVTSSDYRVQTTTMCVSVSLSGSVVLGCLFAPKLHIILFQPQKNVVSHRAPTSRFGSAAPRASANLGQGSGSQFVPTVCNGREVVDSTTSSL

Emax [1] [%] | Emax [2] [%] | EC50 [3] [nM] | EC50 [4] [nM] | EC50 [5] [nM] | Compound | Emax (HEK293) [%]
110 | 102 | 128 | 35 | 92 | COc1cc(NC(=O)c2ccccn2)ccc1NC(=O)c1ccc(NC(=O)COCC(=O)NCCCCCNC(=O)COc2ccc(-c3cccc(COc4cc5c(c(C)c4C)C(=O)C(C4CCCC4)C5)c3)cc2C(=O)O)cc1Cl (stereo not given) | 89
106 | 102 | 680 | 32 | 62 | COc1cc(NC(=O)c2ccccn2)ccc1NC(=O)c1ccc(NC(=O)COCC(=O)NCCCCCCNC(=O)COc2ccc(-c3cccc(COc4cc5c(c(C)c4C)C(=O)C(C4CCCC4)C5)c3)cc2C(=O)O)cc1Cl (stereo not given) | 101
114 | 100 | 90 | 38 | 54 | COc1cc(NC(=O)c2ccccn2)ccc1NC(=O)c1ccc(NC(=O)COCC(=O)NCCCNC(=O)COc2ccc(-c3cccc(COc4cc5c(c(C)c4C)C(=O)C(C4CCCC4)C5)c3)cc2C(=O)O)cc1Cl (stereo not given) | –
104 | 92 | 463 | 657 | 281 | COc1cc(NC(=O)c2ccccn2)ccc1NC(=O)c1ccc(NC(=O)COCC(=O)NCCNC(=O)COc2ccc(-c3cccc(COc4cc5c(c(C)c4C)C(=O)C(C4CCCC4)C5)c3)cc2C(=O)O)cc1Cl (stereo not given) | 70
– | 118 | – | – | 69 | Cc1c(OCc2cccc(-c3cccc(C(=O)O)c3)c2)cc2c(c1C)C(=O)C(C1CCCC1)C2 (stereo not given) | –
113 | 98 | 150 | 33 | 98 | COc1cc(NC(=O)c2ccccn2)ccc1NC(=O)c1ccc(NC(=O)COCC(=O)NCCCCNC(=O)COc2ccc(-c3cccc(COc4cc5c(c(C)c4C)C(=O)C(C4CCCC4)C5)c3)cc2C(=O)O)cc1Cl (stereo not given) | 88
– | 88.2 | 300 | – | 84.3 | COc1ccc(-c2cccc(COc3cc4c(c(C)c3C)C(=O)C(C3CCCC3)C4)c2)cc1C(=O)O (stereo not given) | 64.5
45 | 102 | 2070 | > 10000 | 1180 | COc1cc(NC(=O)c2ccccn2)ccc1NC(=O)c1ccc(NC(=O)COCC(=O)NCCCCCCCCCCCCNC(=O)COc2ccc(-c3cccc(COc4cc5c(c(C)c4C)C(=O)C(C4CCCC4)C5)c3)cc2C(=O)O)cc1Cl (stereo not given) | 71
85 | 101 | 524 | 30 | 122 | COc1cc(NC(=O)c2ccccn2)ccc1NC(=O)c1ccc(NC(=O)COCC(=O)NCCCCCCCNC(=O)COc2ccc(-c3cccc(COc4cc5c(c(C)c4C)C(=O)C(C4CCCC4)C5)c3)cc2C(=O)O)cc1Cl (stereo not given) | 86
– | 113 | – | – | 62 | Cc1c(OCc2cccc(-c3ccc(O)c(C(=O)O)c3)c2)cc2c(c1C)C(=O)C(C1CCCC1)C2 (stereo not given) | –
94.4 | – | 2760 | 34 | – | COc1cc(NC(=O)c2ccccn2)ccc1NC(=O)c1ccccc1Cl | 42
41 | 102 | 350 | > 10000 | 134 | COc1cc(NC(=O)c2ccccn2)ccc1NC(=O)c1ccc(NC(=O)COCC(=O)NCCCCCCCCCCNC(=O)COc2ccc(-c3cccc(COc4cc5c(c(C)c4C)C(=O)C(C4CCCC4)C5)c3)cc2C(=O)O)cc1Cl (stereo not given) | 86
52 | 97 | 371 | 32 | 94 | COc1cc(NC(=O)c2ccccn2)ccc1NC(=O)c1ccc(NC(=O)COCC(=O)NCCCCCCCCNC(=O)COc2ccc(-c3cccc(COc4cc5c(c(C)c4C)C(=O)C(C4CCCC4)C5)c3)cc2C(=O)O)cc1Cl (stereo not given) | 83
